Drawing on ChEMBL document CHEMBL1155459, “On-bead screening of a combinatorial fumaric acid derived peptide library yields antiplasmodial cysteine protease inhibitors with unusual peptide sequences” (J Med Chem, 2009), this text covers inhibition, Ki and IC50 for eleven compounds.

pIC50, pKi: −log10 of the molar value. Active and inactive are the calls of the source. No cut-off for these calls is given here. Square brackets hold non-standard residues; d marks the D form. Peptide text beside a SMILES is read from it. * marks the point of attachment. Fumaroyl(GlyGlyPheOH) = O=C(/C=C/C(=O)*)NCC(=O)NCC(=O)N[C@@H](Cc1ccccc1)C(=O)O; Chg = N[C@H](C(=O)O)C1CCCCC1; Dap = NC[C@H](N)C(=O)O

For experiment [1], the target named is Rhodesain (Trypanosoma brucei rhodesiense) (UniProt Q95PM0). The experiment can be described thus: Inhibition of Trypanosoma brucei rhodesiense recombinant rhodesain at 200 uM.
Chain of Rhodesain (Trypanosoma brucei rhodesiense) (Q95PM0 1-450): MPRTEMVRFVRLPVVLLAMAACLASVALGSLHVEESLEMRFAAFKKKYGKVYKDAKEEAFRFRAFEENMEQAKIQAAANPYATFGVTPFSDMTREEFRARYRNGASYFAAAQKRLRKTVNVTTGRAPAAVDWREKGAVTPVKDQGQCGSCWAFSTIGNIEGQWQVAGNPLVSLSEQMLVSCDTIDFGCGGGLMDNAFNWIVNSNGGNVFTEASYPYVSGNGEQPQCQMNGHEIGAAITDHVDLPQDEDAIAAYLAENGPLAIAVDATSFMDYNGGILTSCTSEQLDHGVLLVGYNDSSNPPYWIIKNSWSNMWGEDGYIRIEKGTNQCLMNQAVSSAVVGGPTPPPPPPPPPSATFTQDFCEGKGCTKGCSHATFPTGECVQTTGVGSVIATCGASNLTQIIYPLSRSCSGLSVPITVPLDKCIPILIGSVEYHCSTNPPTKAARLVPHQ
Experiment [2] can be described thus: Inhibition of Plasmodium falciparum falcipain-2 after 12 hrs by fluorescence spectroscopy-based on-bead assay. Details: concentration or dose not given beside the values. The note with it: concentration not given here. The gist of the method: (§1)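 Library members on resin (PEGA, theoretical loading 0.40 mmol/g; added as DMSO suspension, 0.64 mM final inhibitor) preincubated with enzyme 12 h, then Cbz-Phe-Arg-AMC 40 μM added; AMC release followed by fluorescence (ex 380/em 460 nm). Kinetics compared with inhibitor-free amino-PEGA resin.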

For experiment [3], the system named is Plasmodium falciparum. The experiment can be described thus: Inhibition of Plasmodium falciparum recombinant falcipain-2 expressed in Escherichia coli at 100 uM after 20 min by spectrofluorometry. The gist of the method: (§2)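 Single-point screen at 100 μM inhibitor (final). Recombinant enzyme in 50 mM acetate pH 5.5, 5 mM EDTA, 200 mM NaCl, 5 mM DTT, 10% DMSO final; Cbz-Phe-Arg-AMC 40 μM (or Cbz-Leu-Arg-AMC 25 μM) hydrolysis followed by fluorescence (ex 380/em 460 nm). % inhibition = 100(1 − vi/vc) from progress-curve slopes vs DMSO control; at least two independent assays.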

A short description of experiment [4]: Inhibition of Plasmodium falciparum recombinant falcipain-2 expressed in Escherichia coli […] using Cbz-Leu-Arg-AMC as substrate by spectrofluorometry.
The target in experiment [5] is Rhodesain (Trypanosoma brucei rhodesiense) (UniProt Q95PM0). The experiment can be described thus: Inhibition of Trypanosoma brucei rhodesiense rhodesain after 12 hrs by fluorescence spectroscopy-based on-bead assay. Details: concentration or dose not given beside the values. The note with it: concentration not given here. The gist of the method:
as §1

Experiment [6] shares this target. The experiment can be described thus: Inhibition of Trypanosoma brucei rhodesiense recombinant rhodesain at 100 uM. The procedure, abridged: as §2
The target in a further experiment is Rhodesain (Trypanosoma brucei rhodesiense, UniProt Q95PM0). As to the kind of experiment: Inhibition of Trypanosoma brucei rhodesiense recombinant rhodesain.
Chain of Rhodesain (Q95PM0 whole entry): as the sequence (Q95PM0 1-450) above
Experiment [7] deals with T1, Cathepsin B (Homo sapiens, UniProt P07858). The experiment can be described thus: Inhibition of human liver cathepsin B at 100 uM.
For another experiment, the target named is Procathepsin L (Bos taurus, UniProt P25975). The experiment can be described thus: Inhibition of bovine spleen cathepsin L. The procedure, abridged: (§3)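 Cathepsin L (bovine spleen) or B (human liver) hydrolysis of Cbz-Phe-Arg-AMC (40 μM) followed by fluorescence for 5-10 min without preincubation at 0.1-80 μM inhibitor, 10% DMSO final.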
Chain of Procathepsin L (P25975 whole entry): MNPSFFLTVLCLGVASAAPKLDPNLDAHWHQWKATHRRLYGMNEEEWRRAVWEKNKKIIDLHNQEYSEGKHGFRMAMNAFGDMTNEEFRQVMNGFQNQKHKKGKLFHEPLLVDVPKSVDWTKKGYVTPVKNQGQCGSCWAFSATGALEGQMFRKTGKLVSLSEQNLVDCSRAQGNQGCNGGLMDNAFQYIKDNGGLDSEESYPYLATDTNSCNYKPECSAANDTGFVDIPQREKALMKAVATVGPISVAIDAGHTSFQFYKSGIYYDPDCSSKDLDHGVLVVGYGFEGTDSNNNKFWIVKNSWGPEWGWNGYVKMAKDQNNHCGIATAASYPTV
Experiment [8] is described as follows: Inhibition of Plasmodium falciparum recombinant falcipain-2 expressed in Escherichia coli after 20 min using Cbz-Phe-Arg-AMC as substrate by spectrofluorometry. To be noted: in the assay text read “over 5-10 min” for “after 20 min”. The gist of the method:
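Continuous assay without preincubation. Recombinant falcipain-2 in 50 mM acetate pH 5.5, 5 mM EDTA, 200 mM NaCl, 5 mM DTT, 10% DMSO final; Cbz-Phe-Arg-AMC (40 μM, Km 21.5 μM) or Cbz-Leu-Arg-AMC (25 μM, Km 8.4 μM). Fluorescence monitored 5-10 min at 0.1-80 μM inhibitor. Ki from Dixon plot, corrected to zero substrate; at least two independent assays.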

Experiment [9] deals with Plasmodium falciparum. The experiment can be described thus: Antiplasmodial activity against Plasmodium falciparum FCBR by fluorometric method. To be noted: for pIC50: Plasmodium falciparum, FCBR/Columbia, read-out: IC50. It counts as functional, organism-based, FCBR/Columbia.
For experiment [10], the target named is T1, Cathepsin B. As to the kind of experiment: Inhibition of human liver cathepsin B. The procedure, abridged:
as §3

The subject of experiment [11] is Trypanosoma brucei brucei. As to the kind of experiment: Antitrypanosomal activity against Trypanosoma brucei brucei. It counts as functional, organism-based.
Experiment [12] concerns the target T1, Cathepsin B. The experiment can be described thus: Inhibition of human liver cathepsin B at 200 uM measured before dialysis. The procedure, abridged: (§4)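 Human liver cathepsin B activity measured with 200 μM inhibitor before and after 3 h of continuous dialysis against assay buffer, to test reversibility.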
For experiment [13], the target named is T1, Cathepsin B. As to the kind of experiment: Inhibition of human liver cathepsin B at 200 uM measured after dialysis. The gist of the method: as §4
Experiment [14] can be described thus: Inhibition of Plasmodium falciparum falcipain-2 by fluorescence enzyme assay.

By inhibition is commonly meant the change of the read-out against control, counted positive when it falls. On to `N=C(N)c1ccc(OCCCCCOc2ccc(C(=N)N)cc2)cc1`, for which the inhibition in experiment [1] was determined as 28%.

A word on the pKi: it is the Ki on a negative log10 scale, so that one unit is a factor of ten. Take `CC(C)C[C@H](NC(=O)[C@H](C)NC(=O)/C=C/C(=O)N[C@@H](C)C(=O)NCC(=O)N[C@@H](Cc1ccccc1)C(=O)O)C(=O)N[C@@H](CC(C)C)C(=O)N[C@H](C(N)=O)C(C)C` (HELM PEPTIDE1{[C[C@H](NC(=O)/C=C/C(=O)[*:2])C(=O)NCC(=O)N[C@@H](Cc1ccccc1)C(=O)O].A.L.L.V.[am]}$$$$V2.0): the inhibition in [2] turned out to be 58%; with Plasmodium falciparum [3], 86%; in experiment [5], 67%; in [6] it was 96%; against Cathepsin B [7] it was 45%. The pKi in [4] was 5.02; at Rhodesain, 5.89; at Procathepsin L it was 4.47.

For the compound `CC(C)C[C@H](NC(=O)[C@H](C)NC(=O)/C=C/C(=O)NCC(=O)NCC(=O)N[C@@H](Cc1ccccc1)C(=O)O)C(=O)N[C@@H](CC(C)C)C(=O)N[C@H](C(N)=O)C(C)C` (HELM PEPTIDE1{[O=C(/C=C/C(=O)[*:2])NCC(=O)NCC(=O)N[C@@H](Cc1ccccc1)C(=O)O].A.L.L.V.[am]}$$$$V2.0), the inhibition was determined as 55% in experiment [2]; 73% in the experiment with Plasmodium falciparum [3]; 65% in [5]; 99% in experiment [6]; 38% at Cathepsin B [7]. Also, the pKi was 6.00 at Rhodesain and 4.51 on Procathepsin L.

With `CC(C)C[C@H](NC(=O)[C@H](Cc1ccccc1)NC(=O)/C=C/C(=O)NCC(=O)NCC(=O)N[C@@H](Cc1ccccc1)C(=O)O)C(=O)N[C@@H](CC(C)C)C(=O)N[C@H](C(N)=O)C(C)C` (HELM PEPTIDE1{[O=C(/C=C/C(=O)[*:2])NCC(=O)NCC(=O)N[C@@H](Cc1ccccc1)C(=O)O].F.L.L.V.[am]}$$$$V2.0), the inhibition in experiment [2] was determined as 69%; in the experiment with Plasmodium falciparum [3], 100%; in [5], 69%; in experiment [6], 68%; against Cathepsin B [7], 73%. Also, the pKi in experiment [8] is 6.10; at Rhodesain, 6.70; on Cathepsin B [10] it was 4.64; at Procathepsin L, 4.46. Also, the IC50 result in the experiment with Plasmodium falciparum [9] is listed as “Not Active”.

One may read the pIC50 as the negative decadic logarithm of the IC50, by convention in mol/L. On to `CC(C)[C@H](NC(=O)[C@H](C)NC(=O)[C@@H](NC(=O)[C@H](CC(N)=O)NC(=O)/C=C/C(=O)NCC(=O)NCC(=O)N[C@@H](Cc1ccccc1)C(=O)O)C1CCCCC1)C(N)=O` (HELM PEPTIDE1{[O=C(/C=C/C(=O)[*:2])NCC(=O)NCC(=O)N[C@@H](Cc1ccccc1)C(=O)O].N.[O=C([C@@H](N[*:1])C1CCCCC1)[*:2]].A.V.[am]}$$$$V2.0), for which the inhibition in experiment [2] was 73%; in the experiment on Plasmodium falciparum [3], 79%; in experiment [5], 26%; in experiment [6], 98%; against Cathepsin B [7], 78%. Moreover, the pKi in [8] was 4.91; on Rhodesain, 6.40; at Cathepsin B [10], 4.65. In addition, the pIC50 with Plasmodium falciparum [9] was 4.12.

On to `CC(C)[C@H](NC(=O)[C@@H](NC(=O)[C@@H](NC(=O)[C@H](CC(N)=O)NC(=O)/C=C/C(=O)NCC(=O)NCC(=O)N[C@@H](Cc1ccccc1)C(=O)O)C1CCCCC1)C(C)C)C(N)=O` (HELM PEPTIDE1{[O=C(/C=C/C(=O)[*:2])NCC(=O)NCC(=O)N[C@@H](Cc1ccccc1)C(=O)O].N.[O=C([C@@H](N[*:1])C1CCCCC1)[*:2]].V.V.[am]}$$$$V2.0), for which the inhibition stood at 61% in experiment [2]; 90% in the experiment on Plasmodium falciparum [3]; 46% in experiment [5]; 96% in experiment [6]; 100% on Cathepsin B [7]; 74% against Cathepsin B [12]. The compound also gave an inhibition against Cathepsin B [13] of 73%. The pKi in experiment [8] was 5.28; on Rhodesain, 7.10; on Cathepsin B [10], 5.85; at Procathepsin L, 4.43. The pIC50 with Plasmodium falciparum [9] was 4.49. Moreover, in experiment [11], the IC50 entry is given as “Not Active”.

Turning to `CC(C)[C@H](NC(=O)[C@@H](NC(=O)[C@@H](NC(=O)[C@H](CCC(N)=O)NC(=O)/C=C/C(=O)NCC(=O)NCC(=O)N[C@@H](Cc1ccccc1)C(=O)O)C1CCCCC1)C(C)C)C(N)=O` (HELM PEPTIDE1{[O=C(/C=C/C(=O)[*:2])NCC(=O)NCC(=O)N[C@@H](Cc1ccccc1)C(=O)O].Q.[O=C([C@@H](N[*:1])C1CCCCC1)[*:2]].V.V.[am]}$$$$V2.0), the inhibition came out at 51% in [2]; 83% in the experiment with Plasmodium falciparum [3]; 53% in experiment [5]; 99% in [6]; 81% on Cathepsin B [7]. In addition, the values for the pKi (in experiment [8]; on Rhodesain) were 5.82 and 7.10, respectively. In addition, in the experiment with Plasmodium falciparum [9], the negative logarithm of the IC50 (pIC50) was 4.57. In addition, the IC50 result in experiment [11] is given as “Not Active”.

Consider `CC(=O)NC[C@H](NC(=O)/C=C/C(=O)NCC(=O)NCC(=O)N[C@@H](Cc1ccccc1)C(=O)O)C(=O)N[C@@H](CC(C)C)C(=O)N[C@@H](CC(C)C)C(=O)N[C@H](C(N)=O)C(C)C` (HELM PEPTIDE1{[O=C(/C=C/C(=O)[*:2])NCC(=O)NCC(=O)N[C@@H](Cc1ccccc1)C(=O)O].[O=C([C@H](CN[*:3])N[*:1])[*:2]].L.L.V.[am]}|PEPTIDE2{[ac]}$PEPTIDE1,PEPTIDE2,2:R3-1:R2$$$V2.0), for which the inhibition in [2] came out at 54%; in the experiment with Plasmodium falciparum [3] it was 79%; in experiment [5], 60%; in [6], 87%. The pKi in experiment [4] was 4.93; at Rhodesain, 5.74; on Procathepsin L it was 4.40. For the same compound, the inhibition result at Cathepsin B [7] was “inactive”.

On to `CC(=O)NC[C@H](NC(=O)/C=C/C(=O)NCC(=O)NCC(=O)N[C@@H](Cc1ccccc1)C(=O)O)C(=O)N[C@H](C(=O)N[C@@H](C)C(=O)N[C@H](C(N)=O)C(C)C)C1CCCCC1` ({Fumaroyl(GlyGlyPheOH)}-[Dap](Ac)[Chg]AV-NH2), for which the inhibition in [2] amounted to 23%; in the experiment with Plasmodium falciparum [3], 83%; in [5] it was 25%; in experiment [6] it was 95%; against Cathepsin B [7] it was 83%. The pKi in experiment [8] is 5.15; at Rhodesain it was 6.52; at Cathepsin B [10] it was 4.91. For the same compound, the pIC50 in the experiment with Plasmodium falciparum [9] is 4.66. In experiment [11], the IC50 result is “Not Active”.

In [14], `CC(C)C[C@H](NC(=O)[C@H]1O[C@@H]1C(=O)O)C(=O)NCCCCN=C(N)N` [E-64] gave a pKi of 6.54.

Take `NCCCC(N)(C(=O)O)C(F)F` (stereo not drawn) [EFLORNITHINE]: in experiment [6], the inhibition came to 31%. Further, in experiment [11] (Trypanosoma brucei, read-out: IC50), the pIC50 was 4.51.
